Results pooled from the literature.
Compare with care: the assays were run in different laboratories.
Observed: cell growth or viability

Oc1ccc(Nc2nc(-c3ccc(Cl)cc3)cs2)cc1 — IC50 (1205Lu; MTS; 72 h): 71.8 µM
Cc1cc(Nc2ncc(Cl)c(Nc3ccccc3S(=O)(=O)C(C)C)n2)c(OC(C)C)cc1C1CCNCC1 — IC50 (BJ; 72 h): 2.6 µM
CC(C)C[C@H](NC(=O)[C@H](Cc1ccccc1)NC(=O)c1cnccn1)B(O)O — IC50 (HuTu80; ATP luminescence): 0.014 µM
CN(C)C/C=C/C(=O)Nc1cc2c(Nc3ccc(F)c(Cl)c3)ncnc2cc1O[C@H]1CCOC1 — IC50 (KB-C2; MTT; 72 h): 4.9 µM
C[C@@H](Oc1cc(-c2cnn(C3CCNCC3)c2)cnc1N)c1c(Cl)ccc(F)c1Cl — IC50 (BJ; 72 h): 2.11 µM
Oc1ccc(-c2ccc3cc(O)ccc3c2)c(O)c1 — IC50 (CHL; MTT; 24 h): 119 µg/mL
O=C1NC(=O)[C@@H](c2cn3c4c(cccc24)CCC3)[C@@H]1c1c[nH]c2ccccc12 — IC50 (SW-1736; MTT; 72 h): 0.11 µM
COc1cc2nccc(Oc3ccc(NC(=O)C4(C(=O)Nc5ccc(F)cc5)CC4)cc3)c2cc1OC — IC50 (BJ; 72 h): 4.52 µM
COc1cccc2c1C(=O)c1c(O)c3c(c(O)c1C2=O)C[C@@](O)(C(=O)CO)C[C@@H]3O[C@H]1C[C@H](N)[C@H](O)[C@H](C)O1 — IC50 (WI-38 VA13; MTT; 48 h): 0.22 µg/mL
CC(C)C(=O)Nc1ccc([N+](=O)[O-])c(C(F)(F)F)c1 — IC50 (IOSE-144; CCK-8; 48 h): > 50 µM
O=C(N/N=C/c1c(O)ccc2ccccc12)c1cc(-c2ccc3ccccc3c2)n[nH]1 — IC50 (1205Lu; MTS; 24 h): 20.4 µM
